{
  "source": "ChEMBL document CHEMBL2021776",
  "about": "“Highly potent and selective fluorescent antagonists of the human adenosine A₃ receptor based on the 1,2,4-triazolo[4,3-a]quinoxalin-1-one scaffold” (J Med Chem, 2012)",
  "key": {"[1]": {"molecular_target": "T1, Adenosine receptor A3 (Homo sapiens, UniProt P0DMS8)", "T1 sequence (P0DMS8 whole entry)": "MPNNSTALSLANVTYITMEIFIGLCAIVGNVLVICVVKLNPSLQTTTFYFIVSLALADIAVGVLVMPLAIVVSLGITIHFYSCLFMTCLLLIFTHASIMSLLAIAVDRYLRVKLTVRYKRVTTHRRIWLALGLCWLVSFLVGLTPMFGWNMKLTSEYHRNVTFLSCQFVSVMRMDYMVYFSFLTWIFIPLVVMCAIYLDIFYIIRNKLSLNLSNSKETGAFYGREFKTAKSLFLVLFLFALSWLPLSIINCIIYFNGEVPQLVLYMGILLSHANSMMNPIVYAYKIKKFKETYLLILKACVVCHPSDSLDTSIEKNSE", "assay": "Antagonist activity at human adenosine A3 receptor expressed in forskolin-stimulated CHO cells assessed as inhibition of NECA-induced CRE-SPAP gene transcription by measuring intracellular cAMP level after 5 hrs", "assay_type": "functional, cell-based", "how_it_was_run": "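Clonal CHO cells co-expressing CRE-SPAP reporter and human A3 receptor, serum-starved 18 h. Three antagonist concentrations for 30 min at 37 °C, then NECA curves for 30 min, then 1 μM forskolin for 5 h. After 1 h in fresh medium and 65 °C heat step, SPAP activity read as 4-nitrophenyl phosphate hydrolysis (405 nm). Curves globally fitted to an interaction model.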"}, "[2]": {"molecular_target": "T2, Adenosine receptor A2b (Homo sapiens, UniProt P29275)", "T2 sequence (P29275 whole entry)": "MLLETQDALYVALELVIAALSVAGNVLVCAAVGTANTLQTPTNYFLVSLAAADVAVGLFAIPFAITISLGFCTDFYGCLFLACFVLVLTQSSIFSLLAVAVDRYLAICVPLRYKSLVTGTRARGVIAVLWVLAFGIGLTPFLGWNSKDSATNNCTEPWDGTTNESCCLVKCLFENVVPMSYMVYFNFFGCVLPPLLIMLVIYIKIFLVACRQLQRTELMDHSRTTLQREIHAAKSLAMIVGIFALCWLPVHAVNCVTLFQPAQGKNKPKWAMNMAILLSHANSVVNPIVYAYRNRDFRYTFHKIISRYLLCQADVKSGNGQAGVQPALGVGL", "assay": "Antagonist activity at adenosine A2B receptor in HEK293 cells expressing glosensor cAMP biosensor assessed as inhibition of NECA-induced increase of intracellular cAMP level after 5 hrs", "assay_type": "functional, cell-based", "how_it_was_run": "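HEK293 cells stably expressing Glosensor cAMP biosensor, with endogenous human A2B receptor. Cells equilibrated 2 h at 37 °C in HBSS with 3% v/v Glosensor reagent. Antagonist added at 1.5 h, NECA at 2 h. Luminescence read every 2 min for 60 min; maximal read used. pKD estimated from rightward shift of NECA curve by 1 μM antagonist via dose ratio.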"}, "[3]": {"molecular_target": "T3, Adenosine receptor A1 (Homo sapiens) (UniProt P30542)", "T3 sequence (whole entry)": "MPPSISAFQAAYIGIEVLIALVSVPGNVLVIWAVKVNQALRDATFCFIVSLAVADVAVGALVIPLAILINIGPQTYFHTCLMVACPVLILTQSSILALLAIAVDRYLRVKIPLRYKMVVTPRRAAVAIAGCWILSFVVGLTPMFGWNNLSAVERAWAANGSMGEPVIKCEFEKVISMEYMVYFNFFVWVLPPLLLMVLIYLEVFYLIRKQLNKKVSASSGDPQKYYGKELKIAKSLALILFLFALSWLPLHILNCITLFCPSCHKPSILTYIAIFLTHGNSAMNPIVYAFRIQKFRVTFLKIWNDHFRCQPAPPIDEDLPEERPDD", "assay": "Binding affinity to human full length human adenosine A1 receptor expressed in CHO cells at 25 nM after 10 mins by confocal microscopic analysis", "assay_type": "cell-based", "how_it_was_run": "(§1)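 Live CHO cells stably expressing human A1 receptor were washed in HBS. They were preincubated 30 min at 37 °C with or without 100 nM DPCPX, then exposed to fluorescent ligand (25 nM, or up to 100 nM) for 10 min. Single equatorial confocal images were taken using identical laser power, gain and offset.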"}, "[4]": {"organism": "Homo sapiens", "assay": "Selectivity ratio of human A1 receptor to human A3 receptor"}, "[5]": {"molecular_target": "T4, Adenosine receptor A3 (Homo sapiens) (UniProt P0DMS8)", "T4 sequence (whole entry)": "T1 sequence (P0DMS8 whole entry)", "assay": "Binding affinity to human adenosine A3 receptor expressed in CHO cells assessed as intracellular fluorescence level after 10 mins by confocal microscopic analysis", "assay_type": "cell-based", "how_it_was_run": "(§2)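 Live CHO cells stably expressing human A3 receptor were washed in HBS. They were preincubated 30 min at 37 °C with or without 100 nM MRS1220, then exposed to 25 nM fluorescent ligand for 10 min. Single equatorial confocal images were taken in the continued presence of ligand, using identical laser and detector settings. Images are representative of 3−5 experiments.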"}, "[6]": {"molecular_target": "T4, Adenosine receptor A3 (Homo sapiens)", "assay": "Binding affinity to human adenosine A3 receptor expressed in CHO cells assessed as intracellular fluorescence level after 10 mins by confocal microscopic analysis in presence of MRS1220 treated 30 mins before compound challenge", "assay_type": "cell-based", "how_it_was_run": "as §2"}, "[7]": {"molecular_target": "T3, Adenosine receptor A1 (Homo sapiens)", "assay": "Binding affinity to human full length human adenosine A1 receptor expressed in CHO cells after 10 mins by confocal microscopic analysis in presence of DPCPX treated 30 mins before compound challenge", "assay_type": "cell-based", "how_it_was_run": "as §1"}, "[8]": {"molecular_target": "T5, Adenosine receptor A1 (Homo sapiens, UniProt P30542)", "T5 sequence (P30542 whole entry)": "T3 sequence (whole entry)", "assay": "Antagonist activity at human adenosine A1 receptor expressed in CHO cells assessed as inhibition of NECA-induced increase of intracellular calcium level after 5 hrs"}, "[9]": {"molecular_target": "T3, Adenosine receptor A1 (Homo sapiens)", "assay": "Binding affinity to human full length human adenosine A1 receptor expressed in CHO cells up to 100 nM after 10 mins by confocal microscopic analysis", "assay_type": "cell-based", "how_it_was_run": "as §1"}},
  "note": "Calls of active or inactive are those of the source. No cut-off for these calls is given here.",
  "data": [
    {"smiles": "COc1ccc(-n2nc3c(NC(=O)CN)nc4ccccc4n3c2=O)cc1", "values": [
      {"measurement": "Kd", "setting": "[1]", "result": 1.45, "unit": "nM"}
    ]},
    {"smiles": "COc1ccc(-n2nc3c(NC(=O)c4ccc(N)cc4)nc4ccccc4n3c2=O)cc1", "values": [
      {"measurement": "Kd", "setting": "[1]", "result": 38, "unit": "nM"}
    ]},
    {"smiles": "COc1ccc(-n2nc3c(NC(=O)CCC(=O)NCCOCCOCCNC(=O)CCOCCOCCOCCOCCOCCOCCOCCOCCOCCOCCOCCOCCNC(=O)c4ccc(-c5c6ccc(=[N+](C)C)cc-6oc6cc(N(C)C)ccc56)c(C(=O)[O-])c4)nc4ccccc4n3c2=O)cc1", "values": [
      {"measurement": "Kd", "setting": "[1]", "result": 5.62, "unit": "nM"}
    ]},
    {"smiles": "COc1ccc(-n2nc3c(NC(=O)CCC(=O)NCCOCCOCCNC(=O)CCCCCNC(=O)COc4ccc(C5=[N+]6C(=Cc7ccc(-c8cccs8)n7[B-]6(F)F)C=C5)cc4)nc4ccccc4n3c2=O)cc1", "values": [
      {"measurement": "Kd", "setting": "[1]", "result": 3.39, "unit": "nM"},
      {"measurement": "Kd", "setting": "[2]", "result": "< 1000", "unit": "nM"},
      {"measurement": "Activity", "setting": "[3]", "result": "Active"},
      {"measurement": "Selectivity ratio", "setting": "[4]", "result": 50},
      {"measurement": "Activity", "setting": "[5]", "result": "Active"},
      {"measurement": "Activity", "setting": "[6]", "result": "Active"},
      {"measurement": "Activity", "setting": "[7]", "result": "inactive"},
      {"measurement": "Kd", "setting": "[8]", "result": 166, "unit": "nM"}
    ]},
    {"smiles": "COc1ccc(-n2nc3c(NC(=O)CCC(=O)NCCCCCCCCNC(=O)CCCCCNC(=O)COc4ccc(/C=C/C5=[N+]6C(=Cc7ccc(-c8cccs8)n7[B-]6(F)F)C=C5)cc4)nc4ccccc4n3c2=O)cc1", "values": [
      {"measurement": "Kd", "setting": "[1]", "result": 16.6, "unit": "nM"}
    ]},
    {"smiles": "COc1ccc(-n2nc3c(NC(=O)CCC(=O)NCCCCCCCCN)nc4ccccc4n3c2=O)cc1", "values": [
      {"measurement": "Kd", "setting": "[1]", "result": 0.331, "unit": "nM"}
    ]},
    {"smiles": "COc1ccc(-n2nc3c(NC(=O)CCC(=O)NCCOCCOCCNC(=O)CCCCCNC(=O)COc4ccc(/C=C/C5=[N+]6C(=Cc7ccc(-c8cccs8)n7[B-]6(F)F)C=C5)cc4)nc4ccccc4n3c2=O)cc1", "values": [
      {"measurement": "Kd", "setting": "[1]", "result": 0.437, "unit": "nM"},
      {"measurement": "Kd", "setting": "[2]", "result": "< 1000", "unit": "nM"},
      {"measurement": "Activity", "setting": "[9]", "result": "inactive"},
      {"measurement": "Selectivity ratio", "setting": "[4]", "result": 650},
      {"measurement": "Activity", "setting": "[5]", "result": "Active"},
      {"measurement": "Activity", "setting": "[6]", "result": "inactive"},
      {"measurement": "Kd", "setting": "[8]", "result": 275, "unit": "nM"}
    ]},
    {"smiles": "CCN1/C(=C/C=C/C=C/C2=[N+](CCCCCC(=O)NCCOCCOCCNC(=O)CCC(=O)Nc3nc4ccccc4n4c(=O)n(-c5ccc(OC)cc5)nc34)c3cc(S(=O)(=O)[O-])ccc3C2(C)C)C(C)(C)c2cc(S(=O)(=O)O)ccc21", "values": [
      {"measurement": "Kd", "setting": "[1]", "result": 148, "unit": "nM"}
    ]},
    {"smiles": "COc1ccc(-n2nc3c(NC(=O)CCC(=O)NCCOCCOCCN)nc4ccccc4n3c2=O)cc1", "values": [
      {"measurement": "Kd", "setting": "[1]", "result": 20.9, "unit": "nM"}
    ]}
  ]
}
